Compound activity from PubChem.
DDE Tn6 FP inh – DD(E)-Tn6 binding inhibition, primary FP screen; 370,000 tested, 0.21% active; inhibition, % at 8.3 µM; P02675; Fibrin DD(E) TRITC-Tn6 fluorescence polarization displacement;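 active means inhibition above a per-campaign cutoff: mean of compounds within control limits plus 3 SD, cut at about 15% in these data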;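 further: 0% = median of all compound wells on the plate and 100% = blocking peptide control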
Target sequence (P02675 whole entry, looked up): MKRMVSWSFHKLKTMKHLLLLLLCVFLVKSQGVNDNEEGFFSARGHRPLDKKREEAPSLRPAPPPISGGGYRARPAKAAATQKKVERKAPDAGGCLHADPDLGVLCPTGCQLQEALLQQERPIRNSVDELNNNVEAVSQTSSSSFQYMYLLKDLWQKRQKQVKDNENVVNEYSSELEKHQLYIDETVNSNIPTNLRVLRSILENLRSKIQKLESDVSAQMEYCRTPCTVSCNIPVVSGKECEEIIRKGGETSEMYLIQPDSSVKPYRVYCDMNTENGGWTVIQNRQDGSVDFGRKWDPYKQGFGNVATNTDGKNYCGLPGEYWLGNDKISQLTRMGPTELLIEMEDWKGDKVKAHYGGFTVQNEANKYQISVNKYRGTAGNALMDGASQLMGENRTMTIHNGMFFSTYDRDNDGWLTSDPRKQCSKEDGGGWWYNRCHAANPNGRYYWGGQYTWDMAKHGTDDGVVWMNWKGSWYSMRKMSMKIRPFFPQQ
CendR NRP1 mod – modulators of CendR peptide binding to human neuropilin-1 | O14786 | FAM-RPARPAR peptide binding to NRP-1, fluorescence polarization | 360,000 tested, 0.85% active | inhibition, % at 25 µM | AID 602438;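 active means inhibition or corrected inhibition above about 18%, plus a signal ratio from 0.5 to 1.5, limit read from the data, passing the limit was not always enough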
Tn7 DDE FP – DD(E)-Tn7 binding inhibition, primary FP screen; AID 720508; FP displacement of FITC-Tn7 peptide from fibrin DD(E); 0% = median of compound wells per plate; inhibition, % at 8.3 µM; 370,000 tested, 0.13% active;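 active means inhibition above the mean of compounds falling within the control limits plus 3 SD of them, cut at about 14% in these data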;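 further: 0% = plate median of compound wells and 100% = 10 µM Aha-Tn7 peptide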
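System: human fibrin DD(E); quantity: Fibrin-DD(E) at 2 µM final; also added: fluorescent Tn7 probe at 0.1 µM; compound dosing: single nominal test concentration of 8.3 µM per compound; schedule: 10 min preincubation, 3 h with tracer, room temperature; detection: fluorescence polarization of the labelled Tn7 tracer; repeats: one replicate per compound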
aDG glyco up – alpha-DG glycosylation activation | Pro5-aDG cells, alpha-DG glycosylation AlphaScreen (IIH6); 0% Pro5, 100% B10-LARGE cell signal | activation, % at 10 µM | 360,000 tested, 0.22% active | AID 624168;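 active means activation of at least 8% versus controls, or a plate z-score of at least 8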;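 further: Pro5 are CHO cells carrying HIG-tagged alpha-DG that lacks glycosylation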
* = called active by the depositor; nt = no result shown; + = active, no number. Rows were chosen to be rich in hits. Some 1.3% of all compounds tested hit in one or more screens of this group.

SMILES	DDE Tn6 FP inh	CendR NRP1 mod	Tn7 DDE FP	aDG glyco up
COCCn1c(C)cc(C2=NNC(=Nc3ccc(OC)cc3)SC2)c1C	nt	-1.4	nt	-0.3
Brc1ccc(N/N=C(/N=Nc2nn[nH]n2)c2ccccc2)cc1	-1.1	41.7*	5.4	0.6
O=C(NCc1ccccc1)c1ccc(CN2CCC(Cc3ccccc3)CC2)cc1	-0.7	-0.5	-2.1	0.4
CCc1ccccc1NC(=O)NNC(=O)c1ccc2ccccc2c1O	1.3	3.4	-8.9	0.2
Cc1nn(-c2ccccc2)c(C)c1C(=O)OCC(=O)Nc1ccccc1	-10.4	26.1*	-1.8	-0.1
Cn1c(SCC(=O)NNC(=O)c2ccccc2)nnc1C1CC1	5.7	24.4*	-7.5	0.0
COc1cc(CNC(=O)c2cc(-c3cc(F)ccc3OCC3CCCO3)n[nH]2)cc(OC)c1 (configuration not stated)	-0.1	11.0	-6.4	0.2
O=C(O)CCC(=O)NCCc1cccc(Cl)c1	-2.6	-8.1	-0.8	-0.3
CN(C)CCNCCCNc1c2ccccc2nc2cccc([N+](=O)[O-])c12	-2.9	30.9*	-0.7	-0.3
Cc1ccc(C(=O)CCC(=O)Nc2cccc(C(F)(F)F)c2)cc1	-0.5	25.7*	5.9	0.0
COc1ccc(CCNC(=O)C2CCC(C(C)(C)C)CC2)cc1OC (configuration not stated)	8.3	34.0*	3.7	0.5
C[C@@H]1O[C@H](C2CCCC2)Cc2[nH]c(=S)[nH]c(=O)c21	-2.9	-1.1	-3.2	0.0
COc1ccc(C(CCNCc2ccc(N(C)C)cc2)c2ccccc2)cc1 (configuration not stated)	-2.2	2.5	4.9	0.2
Cc1ccc(S(=O)(=O)N2CCN(C(=O)COC(=O)/C=C/c3ccc(OC(F)F)cc3)CC2)cc1	-0.8	3.8	-2.1	-0.1
CCOC(=O)c1cnc(-n2nc(C)cc2C)nc1Nc1ccc(OC)cc1	0.5	30.3*	-1.9	4.5
CCc1ccc(CNC(=O)C2CCCN(S(=O)(=O)N3CC(C)CC(C)C3)C2)cc1 (configuration not stated)	5.3	22.4*	9.3	0.3
C=CCN1[C@H](CC(C)C)COc2cc(F)ccc2S1(=O)=O	0.7	nt	6.3	nt
C=CCn1nc(-c2ccccc2)cc1C(=O)OCC	9.1	27.7*	6.8	0.4
CCC(C)[C@H](NC(=O)Nc1cccc(Cl)c1)C(=O)O (some centres not stated)	-7.2	19.8*	5.4	-0.1
O=C(OCCc1cc2ccccc2c(=O)o1)c1cccc(Br)c1	8.0	5.0	1.4	-0.2
Cc1ccsc1C(=O)N1CCCC(CO)(Cc2ccccc2F)C1 (configuration not stated)	-3.2	20.9*	0.9	0.8
CCCCOc1ccc(C(=O)N/C(=C/C=C/c2ccccc2)C(=O)NCCO)cc1	1.5	15.7	1.1	-0.4
CC(=O)Nc1cccc(NC(=S)Nc2cccc3ccccc23)c1	-0.5	30.3*	-2.0	0.3
CC1CCCC(NC(=O)CCC(=O)c2ccc(F)cc2)C1C (configuration not stated)	-0.6	26.5*	7.8	0.0
COc1ccc(/C=N/Nc2cc(N(C)C)nc(N(C)C)n2)cc1	11.8	-8.7	5.6	-0.2
SMILES	DDE Tn6 FP inh	CendR NRP1 mod	Tn7 DDE FP	aDG glyco up
CCC(C)N(C(=O)CSc1nnc(-c2cccnc2)n1C1CCCCC1)C(C)CC (configuration not stated)	-3.9	nt	10.8	nt
CC(C)Oc1ccc(C(CCNCc2ccc(O)cc2)c2ccccc2)cc1 (configuration not stated)	3.5	25.1*	6.3	-0.2
COc1ccc(C(=O)O/N=C(\N)c2ccccc2)c(OC)c1	-9.6	17.8*	-1.0	0.6
c1ccc(CNC2CC3CCC2C3)cc1 (configuration not stated)	4.2	23.6*	-1.9	0.0
C[C@H](CO)N1C[C@H](C)[C@@H](CN(C)S(C)(=O)=O)OCc2cnnn2CCCC1=O	0.2	-14.1	-3.0	-0.2
CCOC(=O)C1=CCN(S(=O)(=O)c2ccc(Cl)cc2)C1c1cccc(Br)c1 (configuration not stated)	3.8	nt	2.3	nt
NC(=S)N=Nc1c(O)[nH]c2ccc(F)cc12	4.0	12.9	0.8	0.1
CCCCN(C=O)c1c(CC)nc2c(OCCOc3ccccc3)cccn12	2.6	3.2	1.2	0.3
O=C(c1ccc(C#Cc2ccccc2)o1)N1CCN(c2ccccn2)CC1	1.5	40.3*	-4.0	0.1
COC/C=C/C1=CC2=CC(=O)C(C)(OC(=O)c3cnc4ccccc4n3)C(=O)C2=CN1CCCOC(C)C (configuration not stated)	-1.0	43.5*	-5.4	-0.1
COc1cccc(C(=O)N2CCCC(c3nc(-c4cccs4)no3)C2)c1 (configuration not stated)	6.8	-6.1	-4.7	0.2
CCC(=O)OCCCN1CCC2(CCCCC2)C1=O	1.3	nt	-7.4	nt
O=C(COC(=O)c1ccc(F)c([N+](=O)[O-])c1)NC(=O)NCc1ccccc1	6.5	22.4*	-1.9	0.3
CCOc1cc(C(=O)N2CCC(CC3CC(c4ccccc4)=NO3)(C(=O)NCc3ccc(OC)cc3)CC2)cc(OCC)c1OCC (configuration not stated)	-2.5	44.8*	-3.1	0.3
CN1CCc2c(sc(NC(=O)c3ccc(S(=O)(=O)N4CCCCCC4)cc3)c2C(N)=O)C1	nt	-95.5	nt	32.6*
O=C1OC2(c3ccccc31)c1ccccc1-c1ccccc12	3.6	-9.0	11.3	-0.2
Nc1ccc(-c2nc3ccc([N+](=O)[O-])cc3[nH]2)cc1	-8.1	-5.5	-8.3	-0.5
COc1cc(OC)c(-c2c3cc(O)c(=O)cc-3oc3cc(O)c(O)cc23)cc1OC	+	135.2	-20.7	-0.3
S=C(NCCCN1CCOCC1)NCCCN1CCOCC1	6.2	-1.7	3.1	-0.1
CN(NC(=O)CN1C(=O)c2ccccc2C1=O)C1=NS(=O)(=O)c2ccccc21	2.2	2.5	8.9	0.2
COc1ccccc1C(=O)NN(C)C1=NS(=O)(=O)c2ccccc21	5.7	19.7*	-5.7	0.0
Cc1ccc(C(=O)Nc2nccs2)cc1	0.3	5.9	-2.0	-0.2
CCCN(CC(=O)Nc1ccccc1C)C(=O)C1CCCN(C(=O)c2ccc(Cl)cc2)C1 (configuration not stated)	-1.0	18.9*	-0.7	0.0
c1ccc(CCNc2ccc3c(c2)Cc2ccccc2-3)nc1	0.1	28.8*	4.8	-0.4
Cc1nn(-c2ccccc2)nc1CNC(=O)C1CCC1	9.4	24.6*	-6.6	0.1
Cc1ccc(CNC(=O)C2CCC(=O)N(C3CC3)C2)cc1 (configuration not stated)	4.0	27.6*	0.4	0.0
COc1ccc(OCc2nn3c(-c4ccccc4)nnc3s2)cc1	10.9	nt	-2.3	nt
O=C(CN1C(=O)c2ccccc2C1=O)Nc1cccc(S(=O)(=O)Nc2ccccc2Cl)c1	-0.7	32.9*	-7.9	0.1
